The EC50 is the midpoint of the concentration-response curve.

In brackets after ≈: the same amount, converted by molar mass. A value given as a limit tells only on which side of the number the result lay.

The first test relates to Mus musculus. As to the kind of experiment: Half life time in plasma at a single iv dose of 10 mg/kg.
Settings: not given
Turning to `O=C(Nc1ccc2nc(NC(=O)C3CC3)sc2c1)c1c(Cl)cccc1Cl`, the T1/2 came to 3.29 h.

Another test deals with WI-38 VA13. As to the kind of experiment: Cytotoxicity against tumorigenic cell line WI-38 VA-13 subline 2RA (VA-13);no cytotoxicity against parental cell line WI-38. The conditions noted are these: Homo sapiens. Type of test: functional, cell-based.
Take `CCCOC(=O)Nc1nc2ccc(NC(=O)c3c(Cl)cccc3Cl)cc2s1`: the concentration for a half-maximal effect (EC50) was determined as 0.0025 µg/mL (≈ 0.00589 µM). Turning to `Cc1ccc(F)cc1S(=O)(=O)Nc1ccc2nc(NC(=O)C3CCCCC3)sc2c1`, the EC50 came out at 0.7 µg/mL (≈ 1.56 µM). As to `O=C(Nc1ccc2nc(NC(=O)C3CCCCC3)sc2c1)c1c(Cl)cccc1Cl`, the concentration for a half-maximal effect (EC50) came out at 0.015 µg/mL (≈ 0.0335 µM). As to `O=C(Nc1nc2ccc(NC(=O)c3c(Cl)cccc3Cl)cc2s1)Oc1ccccc1`, the 50% effective concentration (EC50) was determined as 1.1 µg/mL (≈ 2.4 µM). For the compound `O=C(Nc1ccc2nc(NC(=O)C3CCCCC3)sc2c1)c1c(F)cccc1C(F)(F)F`, the EC50 was found to be 0.032 µg/mL (≈ 0.0687 µM). As for `CCNC(=O)Nc1nc2ccc(NC(=O)c3c(Cl)cccc3Cl)cc2s1`, the concentration giving a half-maximal response (EC50) turned out to be 0.032 µg/mL (≈ 0.0782 µM). `COc1cccc(Nc2nc3ccc(NC(=O)c4c(Cl)cccc4Cl)cc3s2)c1`: the 50% effective concentration (EC50) is over 7.2 µg/mL. As for `CC(C)NC(=O)Nc1nc2ccc(NC(=O)c3c(Cl)cccc3Cl)cc2s1`, the EC50 is 0.03 µg/mL (≈ 0.0709 µM).

For `O=C(Nc1nc2ccc(NC(=S)Nc3ccc4c(c3)OCCO4)cc2s1)C1CCCCC1`, the EC50 is 1.6 µg/mL (≈ 3.41 µM). Consider `O=C(Nc1ccc2nc(NC(=O)C3CCCCC3)sc2c1)c1ccc(Cl)cc1Cl`, for which the EC50 is over 4 µg/mL.

`O=C(O)CCC(=O)Nc1nc2ccc(NC(=O)c3c(Cl)cccc3Cl)cc2s1`: the 50% effective concentration (EC50) is over 6.6 µg/mL. In the case of `COc1ccc(C(=O)Nc2ccc3nc(NC(=O)C4CCCCC4)sc3c2)cc1`, the half-maximal effective concentration (EC50) was determined as 4.9 µg/mL (≈ 12 µM). As to `Cn1ncc([N+](=O)[O-])c1C(=O)Nc1ccc2nc(NC(=O)C3CCCCC3)sc2c1`, the EC50 was found to be 0.026 µg/mL (≈ 0.0607 µM). `O=C(Nc1ccc2nc(NC(=O)C3CCCCC3)sc2c1)c1cccc(F)c1`: the EC50 was 0.64 µg/mL (≈ 1.61 µM). In the case of `CC(=O)Nc1nc2ccc(NC(=O)c3c(Cl)cccc3Cl)cc2s1`, the EC50 was 0.6 µg/mL (≈ 1.58 µM). Still for that read-out and setting: the value for `CCCCCNc1nc2ccc(NC(=O)c3c(Cl)cccc3Cl)cc2s1` was 0.27 µg/mL (≈ 0.661 µM); that for `NCCC(=O)Nc1nc2ccc(NC(=O)c3c(Cl)cccc3Cl)cc2s1` was 5.3 µg/mL (≈ 12.9 µM); that for `C=CCOC(=O)Nc1ccc2nc(NC(=O)C3CCCCC3)sc2c1` was 0.58 µg/mL (≈ 1.61 µM). For the compound `Cc1cc(C(=O)Nc2ccc3nc(NC(=O)C4CCCCC4)sc3c2)c(C)n1C`, the EC50 is over 6.2 µg/mL.

As to `Cc1ccccc1C(=O)Nc1ccc2nc(NC(=O)C3CCCCC3)sc2c1`, the EC50 amounted to 0.085 µg/mL (≈ 0.216 µM). Regarding `O=C(NCc1ccccc1)Nc1nc2ccc(NC(=O)c3c(Cl)cccc3Cl)cc2s1`, the EC50 stood at 0.15 µg/mL (≈ 0.318 µM).

Turning to `COc1ccccc1Nc1nc2ccc(NC(=O)c3c(Cl)cccc3Cl)cc2s1`, the 50% effective concentration (EC50) is over 7.2 µg/mL.

Turning to `Cc1cc(C(=O)Nc2ccc3nc(NC(=O)C4CCCCC4)sc3c2)n(C)n1`, the half-maximal effective concentration (EC50) was 0.12 µg/mL (≈ 0.302 µM). Same read-out and setting: the figure for `CC(C)COC(=O)Nc1ccc2nc(NC(=O)C3CCCCC3)sc2c1` is 0.72 µg/mL (≈ 1.92 µM); for `CCOC(=O)Nc1nc2cc(NC(=O)c3c(Cl)cccc3Cl)ccc2s1` it is 2.5 µg/mL (≈ 6.09 µM). Still for that read-out and setting: the figure for `CC(C)CC(=O)Nc1nc2ccc(NC(=O)c3c(Cl)cccc3Cl)cc2s1` is 0.012 µg/mL (≈ 0.0284 µM). In the case of `Cc1cccc(C)c1NC(=O)Nc1ccc2nc(NC(=O)C3CCCCC3)sc2c1`, the EC50 turned out to be 0.56 µg/mL (≈ 1.33 µM). With `O=C(Nc1ccc2nc(NC(=O)C3CCCCC3)sc2c1)c1ccc(Br)cc1`, the 50% effective concentration (EC50) is over 4 µg/mL. `CC(C)OC(=O)Nc1nc2ccc(NC(=O)c3c(Cl)cccc3Cl)cc2s1`: the concentration for a half-maximal effect (EC50) amounted to 0.0026 µg/mL (≈ 0.00613 µM).

On to `Cc1nc(C)c(C(=O)Nc2ccc3nc(NC(=O)C4CCCCC4)sc3c2)s1`, for which the EC50 was 0.39 µg/mL (≈ 0.941 µM). Turning to `O=C(Nc1ccc2nc(NCC3CCCCC3)sc2c1)c1c(Cl)cccc1Cl`, the half-maximal effective concentration (EC50) was found to be 4.3 µg/mL (≈ 9.9 µM). On the same count and under the same terms, the figure for `CCCCCCNC(=O)Nc1nc2ccc(NC(=O)c3c(Cl)cccc3Cl)cc2s1` is 0.29 µg/mL (≈ 0.623 µM); for `COc1ccc(Nc2nc3ccc(NC(=O)c4c(Cl)cccc4Cl)cc3s2)cc1` it is 0.87 µg/mL (≈ 1.96 µM); for `O=C(Nc1ccc2nc(NC(=O)C3CCCCC3)sc2c1)c1ccccc1C(F)(F)F` it is 0.024 µg/mL (≈ 0.0536 µM). Consider `CCOC(=O)Nc1nc2ccc(NC(=O)c3c(Cl)cccc3Cl)cc2s1`, for which the EC50 is 0.0026 µg/mL (≈ 0.00634 µM).

Take `COC(=O)Nc1nc2ccc(NC(=O)c3c(Cl)cccc3Cl)cc2s1`: the EC50 came out at 0.0095 µg/mL (≈ 0.024 µM).

On to `O=C(Nc1ccc2nc(NC(=O)C3CCCCC3)sc2c1)c1ccccc1Cl`, for which the EC50 came to 0.025 µg/mL (≈ 0.0604 µM).

In the case of `Cc1coc(C)c1C(=O)Nc1ccc2nc(NC(=O)C3CCCCC3)sc2c1`, the EC50 was determined as 2.7 µg/mL (≈ 6.79 µM). Regarding `O=C(Nc1ccc2nc(NC(=O)C3CCCCC3)sc2c1)c1ccccc1F`, the EC50 came out at 0.14 µg/mL (≈ 0.352 µM).

Consider `CCCCCCCC(=O)Nc1nc2ccc(NC(=O)c3c(Cl)cccc3Cl)cc2s1`, for which the EC50 turned out to be 0.18 µg/mL (≈ 0.388 µM).

`O=C(Nc1ccc2nc(NC(=O)C3CCC3)sc2c1)c1c(Cl)cccc1Cl`: the EC50 is 0.013 µg/mL (≈ 0.0309 µM). `CCCCOc1ccc(S(=O)(=O)Nc2ccc3nc(NC(=O)C4CCCCC4)sc3c2)cc1`: the EC50 stood at 0.75 µg/mL (≈ 1.54 µM). Take `N#Cc1cccc(C(=O)Nc2ccc3nc(NC(=O)C4CCCCC4)sc3c2)c1`: the concentration for a half-maximal effect (EC50) came to 0.52 µg/mL (≈ 1.29 µM). On the same count and under the same terms, the value for `COCCOC(=O)Nc1nc2ccc(NC(=O)c3c(Cl)cccc3Cl)cc2s1` was 0.011 µg/mL (≈ 0.025 µM); that for `O=C(Nc1nc2ccc(NC(=O)C3CCCO3)cc2s1)C1CCCCC1` (stereo not drawn) was 1.3 µg/mL (≈ 3.48 µM). Still for that read-out and setting: the value for `CCC(C)(C)C(=O)Nc1ccc2nc(NC(=O)C3CCCCC3)sc2c1` was 1 µg/mL (≈ 2.68 µM).

Regarding `O=C(Nc1ccc2nc(NC(=O)C3CCCCC3)sc2c1)c1cccnc1Cl`, the concentration giving a half-maximal response (EC50) was 0.075 µg/mL (≈ 0.181 µM).

On to `O=C(Nc1ccc2nc(NC(=O)C3CCCCC3)sc2c1)c1ccccc1Oc1ccccc1`, for which the 50% effective concentration (EC50) was 0.1 µg/mL (≈ 0.212 µM). `CC(=O)Nc1ccc2nc(NC(=O)C3CCCCC3)sc2c1`: the EC50 came to 2.7 µg/mL (≈ 8.51 µM). As to `O=C(Nc1ccc2nc(NC(=O)C3CC3)sc2c1)c1c(Cl)cccc1Cl`, the 50% effective concentration (EC50) was 0.013 µg/mL (≈ 0.032 µM). Regarding `CCCC(C)C(=O)Nc1ccc2nc(NC(=O)C3CCCCC3)sc2c1` (stereo not drawn), the 50% effective concentration (EC50) amounted to 0.14 µg/mL (≈ 0.375 µM). On to `Cc1ccc(C(=O)Nc2ccc3nc(NC(=O)C4CCCCC4)sc3c2)cc1`, for which the EC50 is 5.1 µg/mL (≈ 13 µM). On to `CCCCNC(=O)Nc1nc2ccc(NC(=O)c3c(Cl)cccc3Cl)cc2s1`, for which the half-maximal effective concentration (EC50) stood at 0.028 µg/mL (≈ 0.064 µM).

Consider `O=C(Nc1ccc2nc(NC(=O)C3CCCCC3)sc2c1)c1cccc(Oc2ccccc2)c1`, for which the 50% effective concentration (EC50) was over 4 µg/mL. Same read-out and setting: the value for `N#Cc1ccc(C(=O)Nc2ccc3nc(NC(=O)C4CCCCC4)sc3c2)cc1` was 3.3 µg/mL (≈ 8.16 µM); that for `Cc1[nH][n+](C)c(C)c1C(=O)Nc1ccc2nc(NC(=O)C3CCCCC3)sc2c1` was 0.012 µg/mL; that for `O=C(NCCc1ccccc1)Nc1ccc2nc(NC(=O)C3CCCCC3)sc2c1` was 0.7 µg/mL (≈ 1.66 µM). The same measure, in the same setting: the value for `O=C(Nc1nc2ccc(N/C(S)=N/c3ccccc3OC(F)(F)F)cc2s1)C1CCCCC1` was 2.3 µg/mL (≈ 4.65 µM); that for `CCCC(=O)Nc1nc2ccc(NC(=O)c3c(Cl)cccc3Cl)cc2s1` was 0.01 µg/mL (≈ 0.0245 µM); that for `CC(C)COC(=O)Nc1nc2ccc(NC(=O)c3c(Cl)cccc3Cl)cc2s1` was 0.0035 µg/mL (≈ 0.00798 µM). In the case of `Cn1nccc1C(=O)Nc1ccc2nc(NC(=O)C3CCCCC3)sc2c1`, the concentration for a half-maximal effect (EC50) stood at 0.58 µg/mL (≈ 1.51 µM). With `CC(C)(C)OC(=O)Nc1nc2ccc(NC(=O)c3c(Cl)cccc3Cl)cc2s1`, the EC50 stood at 0.027 µg/mL (≈ 0.0616 µM).

The next test deals with Mus musculus. The test can be described thus: In vivo percent inhibitory effect on tumor growth after 11 days against mouse Lewis lung carcinoma xenograft model (LLC) at the dose of 5 mg/kg/shot; (Schedule day=1,4,7). Type of test: functional. The conditions noted are these: 264 h, read-out: TGI. The procedure, abridged: (§1)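 Mouse Lewis lung carcinoma was inoculated subcutaneously into BDF1 female mice (n = 6) on day 0. Dosing was iv in 10% DMA/10% HCO60 (polyoxyethylene hydrogenated castor oil 60)/80% saline on the stated schedule. Tumor growth inhibition (%) was based on tumor volume at day 11, with significance by t test (p < 0.05).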
For the compound `O=C(Nc1ccc2nc(NC(=O)C3CC3)sc2c1)c1c(Cl)cccc1Cl`, the inhibition in vivo at 5 mg/kg came out at 63%.

The subject of another test is Mus musculus. As to the kind of experiment: In vivo percent inhibitory effect on tumor growth after 11 days against mouse Lewis lung carcinoma xenograft model (LLC) at the dose of 20 mg/kg/shot; (Schedule day=1). In kind it is functional. The conditions noted are these: 264 h, read-out: TGI. Put shortly:
as §1
On to `O=C(Nc1ccc2nc(NC(=O)C3CC3)sc2c1)c1c(Cl)cccc1Cl`, for which the inhibition in vivo at 20 mg/kg is 68%.

The species named for another test is Mus musculus. As to the kind of experiment: Half life time in plasma (concentration). In kind it is functional, organism-based.
Settings: not given
Put shortly:
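Plasma levels were measured in BDF1 female mice after iv administration at 10 mg/kg, with n = 2 and the mean concentration–time profile reported. The plasma half-life was derived from these profiles.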
In turn, `O=C(Nc1ccc2nc(NC(=O)C3CCCCC3)sc2c1)c1c(Cl)cccc1Cl` came in with a T1/2 of 1.1 h.

The test system of the next test is Mus musculus. The test can be described thus: In vivo percent inhibitory effect on tumor growth after 11 days against mouse Lewis lung carcinoma xenograft model (LLC) at the dose of 40 mg/kg/shot; (Schedule day=1,4,7). In kind it is functional. The following applies: 264 h, read-out: TGI. The procedure, abridged: as §1
As for `O=C(Nc1ccc2nc(NC(=O)C3CCCCC3)sc2c1)c1c(Cl)cccc1Cl`, the inhibition in vivo at 40 mg/kg amounted to 35%. In the case of `Cn1ncc([N+](=O)[O-])c1C(=O)Nc1ccc2nc(NC(=O)C3CCCCC3)sc2c1`, the inhibition in vivo at 40 mg/kg was 15%.
